Assay results taken from ChEMBL document CHEMBL3232752, “Synthesis, cytotoxicity and molecular modelling studies of new phenylcinnamide derivatives as potent inhibitors of cholinesterases” (Eur J Med Chem, 2014).

Tests used:
Acetylcholinesterase = Acetylcholinesterase (Electrophorus electricus, UniProt O42275); assay: (§1) Inhibition of electric eel acetylcholinesterase using acetylthiocholine iodide as substrate preincubated for 10 mins before substrate addition after 15 mins by Ellman's method
Sequence of Acetylcholinesterase (O42275 whole entry): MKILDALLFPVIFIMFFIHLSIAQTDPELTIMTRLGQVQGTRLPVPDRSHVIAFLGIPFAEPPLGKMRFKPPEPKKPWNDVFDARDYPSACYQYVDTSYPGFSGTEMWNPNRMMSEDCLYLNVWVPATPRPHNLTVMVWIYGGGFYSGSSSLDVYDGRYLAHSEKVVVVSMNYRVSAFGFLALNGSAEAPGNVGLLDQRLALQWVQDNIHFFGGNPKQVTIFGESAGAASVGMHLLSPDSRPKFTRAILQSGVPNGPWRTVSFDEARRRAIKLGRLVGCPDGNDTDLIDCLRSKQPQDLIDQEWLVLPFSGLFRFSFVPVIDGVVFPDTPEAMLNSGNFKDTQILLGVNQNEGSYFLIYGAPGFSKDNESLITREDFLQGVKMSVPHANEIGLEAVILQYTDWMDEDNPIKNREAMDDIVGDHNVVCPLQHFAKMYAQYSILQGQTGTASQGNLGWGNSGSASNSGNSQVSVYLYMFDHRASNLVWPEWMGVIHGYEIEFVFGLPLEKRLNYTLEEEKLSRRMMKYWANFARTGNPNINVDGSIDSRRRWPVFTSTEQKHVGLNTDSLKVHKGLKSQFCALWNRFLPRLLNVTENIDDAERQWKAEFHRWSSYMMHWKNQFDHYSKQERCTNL

Cholinesterase = Cholinesterase (Homo sapiens, UniProt P06276); assay: Inhibition of human BChE using butyrylthiocholine iodide as substrate preincubated for 10 mins before substrate addition after 15 mins by Ellman's method; set-up: concentration or dose not given beside the values
Sequence of Cholinesterase (P06276 whole entry): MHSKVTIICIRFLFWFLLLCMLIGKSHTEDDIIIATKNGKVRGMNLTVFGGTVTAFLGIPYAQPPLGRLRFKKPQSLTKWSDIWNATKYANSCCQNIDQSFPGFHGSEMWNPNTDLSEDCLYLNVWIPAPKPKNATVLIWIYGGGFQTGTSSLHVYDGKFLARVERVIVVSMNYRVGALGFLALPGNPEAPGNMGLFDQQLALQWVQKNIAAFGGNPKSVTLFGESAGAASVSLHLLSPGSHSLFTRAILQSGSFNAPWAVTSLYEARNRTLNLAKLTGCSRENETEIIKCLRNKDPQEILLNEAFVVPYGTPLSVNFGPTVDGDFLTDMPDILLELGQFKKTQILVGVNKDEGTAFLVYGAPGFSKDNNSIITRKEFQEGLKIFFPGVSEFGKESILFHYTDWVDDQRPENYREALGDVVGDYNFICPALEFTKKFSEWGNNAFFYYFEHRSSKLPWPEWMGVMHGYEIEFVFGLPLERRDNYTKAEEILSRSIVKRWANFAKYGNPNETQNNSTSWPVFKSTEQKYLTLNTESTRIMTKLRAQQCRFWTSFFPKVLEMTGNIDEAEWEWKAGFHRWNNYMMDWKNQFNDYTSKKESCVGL

[1] = biological target: Acetylcholinesterase (Electrophorus electricus) (UniProt O42275); assay: as §1; set-up: concentration or dose not given beside the values
Sequence of Acetylcholinesterase (Electrophorus electricus) (O42275 24-633 limits assumed): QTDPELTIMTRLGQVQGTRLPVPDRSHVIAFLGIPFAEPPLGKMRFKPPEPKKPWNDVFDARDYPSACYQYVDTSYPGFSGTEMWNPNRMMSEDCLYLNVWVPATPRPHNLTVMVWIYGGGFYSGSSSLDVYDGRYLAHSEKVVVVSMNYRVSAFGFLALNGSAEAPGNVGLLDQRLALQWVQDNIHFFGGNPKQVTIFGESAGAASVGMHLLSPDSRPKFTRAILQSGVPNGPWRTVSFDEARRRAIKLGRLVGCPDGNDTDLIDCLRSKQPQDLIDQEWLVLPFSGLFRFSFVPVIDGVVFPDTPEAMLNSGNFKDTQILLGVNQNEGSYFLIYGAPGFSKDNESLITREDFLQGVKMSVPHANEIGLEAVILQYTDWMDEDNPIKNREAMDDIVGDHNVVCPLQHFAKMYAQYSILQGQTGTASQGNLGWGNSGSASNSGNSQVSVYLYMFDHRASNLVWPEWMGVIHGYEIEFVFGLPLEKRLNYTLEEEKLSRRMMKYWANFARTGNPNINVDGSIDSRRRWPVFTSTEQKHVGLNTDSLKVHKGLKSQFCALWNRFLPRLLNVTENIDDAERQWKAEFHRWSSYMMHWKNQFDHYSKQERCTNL

NCI-H157 [2] = assay: Antiproliferative activity against human NCI-H157 cells at 1 uM after 48 hrs by SRB assay; format: functional
Outline: (§2)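 H157 lung carcinoma cells were seeded at 10⁴ cells per well in 96-well plates and grown 24 h at 37 °C in 5% CO₂ to a monolayer. Compounds were added at […]. Cells were fixed, stained with 0.4% w/v sulforhodamine B in 1% acetic acid for 30 min at room temperature, rinsed in acetic acid, and the dye dissolved in 10 mM Tris base for 10 min.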

NCI-H157 [3] = assay: Antiproliferative activity against human NCI-H157 cells at 100 uM after 48 hrs by SRB assay; format: functional; outline: as §2

| Compound | IC50 (Acetylcholinesterase) [µM] | inhibition (Cholinesterase) [%] | inhibition [1] [%] | further results |
| --- | --- | --- | --- | --- |
| COc1cc(NC(=O)/C=C/c2ccc(OCc3ccccc3)cc2)cc(OC)c1OC | 3.72 | 33.5 | – | – |
| COc1ccc(/C=C/C(=O)Nc2cc(OC)c(OC)c(OC)c2)cc1O | 4.22 | – | – | IC50 (Cholinesterase): 7.65 µM |
| COc1cccc(/C=C/C(=O)Nc2cc(OC)c(OC)c(OC)c2)c1O | 6.22 | – | – | IC50 (Cholinesterase): 5.19 µM |
| COc1cc(NC(=O)/C=C/c2cccc(OC(C)=O)c2)cc(OC)c1OC | – | – | 29.2 | IC50 (Cholinesterase): 1.25 µM |
| COc1cc(NC(=O)/C=C/c2c(Cl)cccc2[N+](=O)[O-])cc(OC)c1OC | – | – | 34.2 | – |
| COc1cc(NC(=O)/C=C/c2cccc([N+](=O)[O-])c2)cc(OC)c1OC | 3.24 | 26.2 | – | – |
| COc1cc(NC(=O)/C=C/c2ccc(O)c(O)c2)cc(OC)c1OC | – | 34.6 | 36.4 | – |
| COc1cc(NC(=O)/C=C/c2cc(O)ccc2O)cc(OC)c1OC | – | 36.2 | 30.3 | Activity (NCI-H157 [2]): 60% |
| COc1cc(NC(=O)/C=C/c2ccc(O)cc2O)cc(OC)c1OC | – | 18.2 | 36.6 | – |
| C=CCOc1ccccc1/C=C/C(=O)Nc1cc(OC)c(OC)c(OC)c1 | 1.41 | 24.8 | – | – |
| COc1cc(NC(=O)/C=C/c2c(F)cccc2Cl)cc(OC)c1OC | – | – | 34.1 | IC50 (Cholinesterase): 1.32 µM; Activity (NCI-H157 [2]): 66% |
| COc1ccc(/C=C/C(=O)Nc2cc(OC)c(OC)c(OC)c2)cc1OCc1ccccc1 | 6.02 | 31.1 | – | Activity (NCI-H157 [2]): 61% |
| COc1cc(NC(=O)/C=C/c2ccc(NOC(C)=O)cc2)cc(OC)c1OC | 12.5 | – | – | IC50 (Cholinesterase): 3.85 µM |
| C=CCOc1ccc(/C=C/C(=O)Nc2cc(OC)c(OC)c(OC)c2)cc1 | – | 32.6 | 33.6 | – |
| COc1cccc(/C=C/C(=O)Nc2cc(OC)c(OC)c(OC)c2)c1 | 12.9 | 41.8 | – | – |
| CC[C@]1(O)C[C@H]2CN(CCc3c([nH]c4ccccc34)[C@@](C(=O)OC)(c3cc4c(cc3OC)N(C=O)[C@H]3[C@@](O)(C(=O)OC)[C@H](OC(C)=O)[C@]5(CC)C=CCN6CC[C@]43[C@@H]65)C2)C1 [VINCRISTINE] | – | – | – | Activity (NCI-H157 [3]): 46% |
| COc1cc(NC(=O)/C=C/c2ccccc2OCc2ccccc2)cc(OC)c1OC | 0.29 | 32.1 | – | – |
| COc1ccc(/C=C/C(=O)Nc2cc(OC)c(OC)c(OC)c2)cc1[N+](=O)[O-] | 6.69 | 28.1 | – | Activity (NCI-H157 [2]): 66% |
| COc1cc(NC(=O)/C=C/c2cccc(OCc3ccccc3)c2)cc(OC)c1OC | 6.52 | – | – | IC50 (Cholinesterase): 3.93 µM |
| CN(C)C(=O)Oc1cccc([N+](C)(C)C)c1 [NEOSTIGMINE] | 22 | – | – | IC50 (Cholinesterase): 49.1 µM |
| COc1cc(/C=C/C(=O)Nc2cc(OC)c(OC)c(OC)c2)ccc1OC(C)=O | 4.98 | 31.1 | – | – |
| COc1cc(NC(=O)/C=C/c2c(O)cccc2[N+](=O)[O-])cc(OC)c1OC | 12.8 | 35.4 | – | – |
| COc1cc(NC(=O)/C=C/c2ccc(Cl)cc2)cc(OC)c1OC | 31.2 | 25.7 | – | – |
| COc1cc(NC(=O)/C=C/c2ccc(OCc3ccccc3)cc2O)cc(OC)c1OC | 1.59 | 27.2 | – | – |
| COc1cc(/C=C/C(=O)Nc2cc(OC)c(OC)c(OC)c2)ccc1OCc1ccccc1 | 12.6 | 32.8 | – | – |
| COc1cc(NC(=O)/C=C/c2cccc(O)c2O)cc(OC)c1OC | – | 41.2 | 31.2 | – |
| COc1cc(NC(=O)/C=C/c2ccc(OC(C)=O)cc2)cc(OC)c1OC | – | 37.4 | 36.5 | – |
